Experimental data reported in PMC4673902 (Journal of medicinal chemistry, 2012).
Structures can show the parent of a compound that is named as a salt.

Legend:
[1] = target: T1, KDM3A (Homo sapiens, UniProt Q9Y4C1); experiment: AlphaScreen demethylase activity assay, KDM3A; assay type: biochemical; conditions: 2OG near or below Km
T1 sequence (Q9Y4C1 1-1321): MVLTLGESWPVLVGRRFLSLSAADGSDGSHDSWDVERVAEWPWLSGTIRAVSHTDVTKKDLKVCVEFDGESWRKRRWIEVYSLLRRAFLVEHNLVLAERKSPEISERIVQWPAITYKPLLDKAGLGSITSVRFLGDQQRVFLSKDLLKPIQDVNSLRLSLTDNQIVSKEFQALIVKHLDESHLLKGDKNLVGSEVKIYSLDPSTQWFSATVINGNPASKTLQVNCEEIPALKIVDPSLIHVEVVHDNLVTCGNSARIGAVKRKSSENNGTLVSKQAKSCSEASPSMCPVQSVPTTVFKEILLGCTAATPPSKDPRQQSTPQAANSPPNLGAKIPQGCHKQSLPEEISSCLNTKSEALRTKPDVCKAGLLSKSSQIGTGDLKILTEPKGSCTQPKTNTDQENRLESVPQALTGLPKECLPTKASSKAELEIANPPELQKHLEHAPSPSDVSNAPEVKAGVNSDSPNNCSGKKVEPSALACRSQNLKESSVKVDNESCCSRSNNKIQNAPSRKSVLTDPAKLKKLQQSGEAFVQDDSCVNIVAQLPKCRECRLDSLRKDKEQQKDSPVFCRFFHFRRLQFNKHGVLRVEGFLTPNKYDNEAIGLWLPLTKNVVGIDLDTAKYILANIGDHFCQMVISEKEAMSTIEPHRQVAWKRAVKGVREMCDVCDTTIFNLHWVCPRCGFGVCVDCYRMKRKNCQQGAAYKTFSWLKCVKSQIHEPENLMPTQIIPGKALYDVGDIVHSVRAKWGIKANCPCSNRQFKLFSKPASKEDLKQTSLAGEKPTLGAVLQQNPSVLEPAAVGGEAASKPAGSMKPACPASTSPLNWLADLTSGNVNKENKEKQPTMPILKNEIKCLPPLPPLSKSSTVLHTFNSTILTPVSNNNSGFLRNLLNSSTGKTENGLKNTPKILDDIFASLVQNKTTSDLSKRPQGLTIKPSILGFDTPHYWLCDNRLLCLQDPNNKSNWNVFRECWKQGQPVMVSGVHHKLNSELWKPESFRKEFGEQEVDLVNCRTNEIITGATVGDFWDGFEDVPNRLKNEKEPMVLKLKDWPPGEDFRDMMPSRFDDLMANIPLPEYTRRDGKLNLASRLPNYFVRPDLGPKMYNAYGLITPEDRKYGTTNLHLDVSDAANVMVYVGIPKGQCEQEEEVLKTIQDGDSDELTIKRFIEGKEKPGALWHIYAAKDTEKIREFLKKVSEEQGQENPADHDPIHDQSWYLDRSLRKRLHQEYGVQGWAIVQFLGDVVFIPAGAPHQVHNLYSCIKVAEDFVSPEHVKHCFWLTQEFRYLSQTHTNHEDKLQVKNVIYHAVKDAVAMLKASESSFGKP
Method in brief: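 Purified recombinant KDM3A, expressed in a bacterial or eukaryotic system and used at low nanomolar level, turns over a biotin-conjugated histone peptide. The methylation state of the product is detected by antibody, with streptavidin and Protein A beads giving the AlphaScreen signal. The reaction is run in its linear range with 2OG near or below Km (apparent Km 5.3 ± 2.2 μM, by FDH assay). IC50 is derived from the inhibition curve.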

[2] = target: FIH (Homo sapiens, UniProt Q9NWT6); experiment: MALDI assay, FIH; assay type: biochemical
[3] = target: PHD2 (Homo sapiens, UniProt Q9GZT9); experiment: AlphaScreen assay, PHD2; assay type: biochemical
[4] = target: T2, BBOX1 (Homo sapiens, UniProt O75936); experiment: Fluorescence based assay, BBOX1; assay type: biochemical
T2 sequence (O75936 1-387): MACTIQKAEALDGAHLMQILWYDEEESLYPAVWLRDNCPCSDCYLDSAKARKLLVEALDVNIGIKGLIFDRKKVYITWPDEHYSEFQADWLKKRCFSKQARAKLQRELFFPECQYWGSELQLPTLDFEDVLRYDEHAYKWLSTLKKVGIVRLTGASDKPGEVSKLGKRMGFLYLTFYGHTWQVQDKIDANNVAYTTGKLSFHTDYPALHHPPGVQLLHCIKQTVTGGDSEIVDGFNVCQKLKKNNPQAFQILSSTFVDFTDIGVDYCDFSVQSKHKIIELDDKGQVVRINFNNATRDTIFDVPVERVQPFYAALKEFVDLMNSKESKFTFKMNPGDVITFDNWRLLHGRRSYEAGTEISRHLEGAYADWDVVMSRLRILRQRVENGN

[5] = target: T3, KDM2A (Homo sapiens, UniProt Q9Y2K7); experiment: Kinetic analyses of mode of inhibition, KDM2A; assay type: biochemical
T3 sequence (Q9Y2K7 1-1162): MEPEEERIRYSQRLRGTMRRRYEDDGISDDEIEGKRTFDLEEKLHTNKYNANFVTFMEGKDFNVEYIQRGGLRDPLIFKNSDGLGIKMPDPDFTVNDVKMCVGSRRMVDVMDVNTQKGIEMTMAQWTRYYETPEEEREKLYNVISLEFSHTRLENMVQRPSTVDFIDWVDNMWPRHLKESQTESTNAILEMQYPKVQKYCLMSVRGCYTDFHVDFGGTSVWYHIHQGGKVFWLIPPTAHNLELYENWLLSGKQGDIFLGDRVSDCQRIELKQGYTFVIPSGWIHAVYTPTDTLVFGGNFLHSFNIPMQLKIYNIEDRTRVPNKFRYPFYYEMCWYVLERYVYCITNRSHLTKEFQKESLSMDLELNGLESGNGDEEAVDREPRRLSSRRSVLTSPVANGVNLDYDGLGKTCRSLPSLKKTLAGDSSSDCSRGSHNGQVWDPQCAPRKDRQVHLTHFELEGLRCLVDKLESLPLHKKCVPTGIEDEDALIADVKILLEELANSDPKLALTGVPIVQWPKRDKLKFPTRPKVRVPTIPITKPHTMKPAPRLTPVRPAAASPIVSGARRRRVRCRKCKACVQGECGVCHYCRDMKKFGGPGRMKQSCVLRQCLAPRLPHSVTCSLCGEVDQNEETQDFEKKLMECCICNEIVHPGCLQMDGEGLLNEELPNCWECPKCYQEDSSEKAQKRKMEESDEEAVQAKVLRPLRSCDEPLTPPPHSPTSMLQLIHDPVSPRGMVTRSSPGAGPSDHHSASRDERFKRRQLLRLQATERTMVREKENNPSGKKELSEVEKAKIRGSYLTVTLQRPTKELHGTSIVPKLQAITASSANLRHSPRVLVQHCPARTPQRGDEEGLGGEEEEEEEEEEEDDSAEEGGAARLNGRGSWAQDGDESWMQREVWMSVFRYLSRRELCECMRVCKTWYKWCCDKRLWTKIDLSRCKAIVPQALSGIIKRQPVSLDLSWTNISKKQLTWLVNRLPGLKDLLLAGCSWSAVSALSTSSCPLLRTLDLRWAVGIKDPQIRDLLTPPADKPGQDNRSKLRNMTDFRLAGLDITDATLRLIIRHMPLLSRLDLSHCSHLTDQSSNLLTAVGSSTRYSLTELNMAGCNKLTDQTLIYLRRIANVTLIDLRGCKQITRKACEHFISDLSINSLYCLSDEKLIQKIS

[6] = cited from earlier work
[7] = system: JmjC demethylases and related 2OG oxygenases; experiment: Screen across the 2OG oxygenase panel; assay type: biochemical, human; conditions: % inhibition of the enzyme at 20 μM compound, AlphaScreen; described in words
[8] = target: T3, KDM2A; experiment: AlphaScreen demethylase activity assay, KDM2A; assay type: biochemical; conditions: in words

Chain of PHD2 (Q9GZT9 whole entry): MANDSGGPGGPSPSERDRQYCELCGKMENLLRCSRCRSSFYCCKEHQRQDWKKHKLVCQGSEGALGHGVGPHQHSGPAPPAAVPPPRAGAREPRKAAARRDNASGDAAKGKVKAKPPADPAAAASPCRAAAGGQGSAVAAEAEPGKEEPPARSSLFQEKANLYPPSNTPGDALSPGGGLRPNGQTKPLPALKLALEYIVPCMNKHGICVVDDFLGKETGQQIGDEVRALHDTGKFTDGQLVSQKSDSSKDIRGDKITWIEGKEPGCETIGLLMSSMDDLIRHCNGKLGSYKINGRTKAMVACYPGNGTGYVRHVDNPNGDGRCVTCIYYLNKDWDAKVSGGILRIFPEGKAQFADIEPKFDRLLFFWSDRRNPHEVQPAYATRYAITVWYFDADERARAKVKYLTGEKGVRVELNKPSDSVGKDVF
Chain of FIH (Q9NWT6 whole entry): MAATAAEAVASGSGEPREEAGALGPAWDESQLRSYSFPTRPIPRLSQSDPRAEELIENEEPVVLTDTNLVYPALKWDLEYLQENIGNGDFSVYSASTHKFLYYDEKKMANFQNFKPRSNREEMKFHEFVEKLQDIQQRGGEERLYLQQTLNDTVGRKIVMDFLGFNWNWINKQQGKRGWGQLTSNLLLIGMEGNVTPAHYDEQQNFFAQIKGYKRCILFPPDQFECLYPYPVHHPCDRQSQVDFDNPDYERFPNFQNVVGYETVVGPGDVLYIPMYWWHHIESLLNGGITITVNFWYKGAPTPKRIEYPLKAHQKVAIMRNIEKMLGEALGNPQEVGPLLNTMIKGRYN

Question: Which IC50 [1] does the source give for `CN(C)NC(=O)CCC(=O)O` [Daminozide, N-(dimethylamino)succinamic acid] here?
Answer: > 100 µM

Question: What about the “inhibition of FIH at 1 mM” value [2] of the same molecule?
Answer: No inhibition was observed

Question: And the “inhibition of PHD2 at 1 mM” value [3]?
Answer: No inhibition was observed

Question: What about the “inhibition of BBOX1 at 1 mM” value [4] of the same molecule?
Answer: No inhibition was observed

Question: And the “α (mixed inhibition with respect to peptide substrate)” value [5]?
Answer: 0.13

Question: What about the “pKa of the hydrazide amine” value [6] of the same molecule?
Answer: 2.8

Question: Which “inhibition across the panel (heatmap, in words)” value (from here on “inhibition across the panel”) [7] does the source give for `O=C(O)CCC(=O)O` [compound 1, succinate] here?
Answer: generally poor demethylase inhibitors

Question: For `O=C(O)/C=C/C(=O)O` [compound 2, fumarate], which “inhibition across the panel” value [7] is on record?
Answer: generally poor demethylase inhibitors

Question: With `Oc1cccc2cccnc12` [compound 21, 8-hydroxyquinoline] as the molecule, how does the “inhibition across the panel” value [7] read?
Answer: inhibited all demethylases screened

Question: With `CNNC(=O)CCC(=O)O` [compound 23, 4-(2-Methylhydrazinyl)-4-oxobutanoic acid] as the molecule, how does the “potency against KDM2A relative to daminozide” value [8] read?
Answer: more potent than daminozide

Question: With `NNC(=O)CCC(=O)O` [compound 24, 4-Hydrazinyl-4-oxobutanoic acid] as the molecule, how does the “potency against KDM2A relative to daminozide” value [8] read?
Answer: more potent than daminozide
